Laboratory results taken from ChEMBL document CHEMBL4190389, “Synthesis and activity of di- or trisubstituted N-(phenoxyalkyl)- or N-{2-[2-(phenoxy)ethoxy]ethyl}piperazine derivatives on the central nervous system” (Bioorg Med Chem Lett, 2018).
Calls of active or inactive are those of the source. The calls are words filed in the database; no cut-off is given here.

What was measured:
[1] = biological target: 5-hydroxytryptamine receptor 6 (Homo sapiens, UniProt P50406); assay: Displacement of [3H]LSD from recombinant human 5-HT6 receptor expressed in CHO cells cell membranes at 10^-5 M after 60 mins by liquid scintillation counting method
Sequence of 5-hydroxytryptamine receptor 6 (P50406 whole entry): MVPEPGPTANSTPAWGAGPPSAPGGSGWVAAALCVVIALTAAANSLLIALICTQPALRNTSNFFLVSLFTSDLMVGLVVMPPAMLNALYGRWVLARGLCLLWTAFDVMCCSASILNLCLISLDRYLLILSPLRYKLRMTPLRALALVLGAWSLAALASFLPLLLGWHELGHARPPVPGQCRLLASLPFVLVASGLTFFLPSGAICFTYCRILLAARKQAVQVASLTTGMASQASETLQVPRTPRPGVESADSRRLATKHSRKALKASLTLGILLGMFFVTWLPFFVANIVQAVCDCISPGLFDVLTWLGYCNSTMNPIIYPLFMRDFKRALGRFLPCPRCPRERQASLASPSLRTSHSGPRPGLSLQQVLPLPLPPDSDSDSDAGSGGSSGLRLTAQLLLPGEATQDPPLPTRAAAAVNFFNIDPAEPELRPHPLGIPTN

Mus musculus [2] = assay: Antidepressant-like activity in Albino Swiss CD-1 mouse assessed as immobility time at 20 mg/kg, ip administered 30 mins prior to test measured for last 4 mins of 6 mins observation by forced swim test (reference value: 153.9 to 201.9 secs); type: functional
Mus musculus [3] = assay: Anxiolytic-like activity in Albino Swiss CD-1 mouse assessed as increase in number of punished crossings at 5 mg/kg, ip administered for 30 mins prior to test measured for 1 min by four-plate test; type: functional, organism-based
In short: (§1)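 Four-plate test in mice, i.p., 30 min before test; vehicle 0.9% NaCl; doses 1.25–10 mg/kg; number of punished crossings counted; mean ± SEM, n = 8–10 mice per group; ANOVA F statistics.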

Mus musculus [4] = assay: Anticonvulsant activity in ip dosed Albino Swiss CD-1 mouse assessed as dose required to protect against 50 Hz current-induced seizure; type: functional; settings: Swiss CD-1, ip
Mus musculus [5] = assay: Antidepressant-like activity in Albino Swiss CD-1 mouse assessed as immobility time at 5 mg/kg, ip administered 30 mins prior to test measured for last 4 mins of 6 mins observation by forced swim test (reference value: 153.9 to 201.9 secs); type: functional
Mus musculus [6] = assay: Anxiolytic-like activity in Albino Swiss CD-1 mouse assessed as increase in number of punished crossings at 2.5 mg/kg, ip administered for 30 mins prior to test measured for 1 min by four-plate test; type: functional, organism-based; in short: as §1
[7] = Neurotoxicity in ip dosed Albino Swiss CD-1 mouse assessed as minimum dose required to induce motor impairment treated 30 mins prior to test by rotarod test; type: toxicity, organism-based; settings: in vivo
[8] = Protection index, ratio of TD50 for motor impairment in ip dosed Swiss albino CD-1 mouse to ED50 for protection against 50 Hz current-induced seizures in ip dosed Swiss albino CD-1 mouse; type: toxicity, organism-based, Swiss CD-1; settings: in vivo, read-out: Ratio TD50/ED50
Mus musculus [9] = assay: Toxicity in Albino Swiss CD-1 mouse assessed as death at 100 mg/kg, ip; type: organism-based; settings: in vivo
In short: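 Deaths counted in mice during maximal electroshock (MES) seizure testing after i.p. dosing, 6 mice per dose (3 or 1 at some top doses); recorded as number dead/number tested alongside protection and rotarod motor impairment (10 rpm); untreated control group included.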

Mus musculus [10] = assay: Toxicity in Albino Swiss CD-1 mouse assessed as effect on locomotory activity at 1.25 to 5 mg/kg, ip administered for 30 mins prior to test measured for 1 min; type: organism-based; settings: in vivo
[11] = biological target: 5-hydroxytryptamine receptor 7 (Homo sapiens, UniProt P34969); assay: Displacement of [3H]LSD from recombinant human 5-HT7 receptor expressed in CHO cell membranes at 10^-5 M after 60 mins by liquid scintillation counting method
Sequence of 5-hydroxytryptamine receptor 7 (P34969 whole entry): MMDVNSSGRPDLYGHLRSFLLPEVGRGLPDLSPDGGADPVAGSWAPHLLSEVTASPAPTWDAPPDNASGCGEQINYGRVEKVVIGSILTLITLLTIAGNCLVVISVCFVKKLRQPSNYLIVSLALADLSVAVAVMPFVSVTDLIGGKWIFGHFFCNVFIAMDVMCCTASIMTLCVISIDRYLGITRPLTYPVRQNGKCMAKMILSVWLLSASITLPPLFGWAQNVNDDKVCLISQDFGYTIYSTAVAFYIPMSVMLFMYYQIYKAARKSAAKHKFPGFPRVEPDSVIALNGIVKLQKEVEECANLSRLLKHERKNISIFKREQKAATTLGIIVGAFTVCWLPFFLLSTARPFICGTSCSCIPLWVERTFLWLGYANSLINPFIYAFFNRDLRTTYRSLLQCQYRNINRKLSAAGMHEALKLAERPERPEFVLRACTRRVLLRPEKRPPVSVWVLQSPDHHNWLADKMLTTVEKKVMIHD

[12] = biological target: T1, Alpha-1A adrenergic receptor (Homo sapiens) (UniProt P35348); assay: Displacement of [3H]prazosin from recombinant human alpha1 adrenoceptor expressed in CHO cell membranes at 10^-5 M after 30 mins by liquid scintillation counting method
T1 sequence (whole entry): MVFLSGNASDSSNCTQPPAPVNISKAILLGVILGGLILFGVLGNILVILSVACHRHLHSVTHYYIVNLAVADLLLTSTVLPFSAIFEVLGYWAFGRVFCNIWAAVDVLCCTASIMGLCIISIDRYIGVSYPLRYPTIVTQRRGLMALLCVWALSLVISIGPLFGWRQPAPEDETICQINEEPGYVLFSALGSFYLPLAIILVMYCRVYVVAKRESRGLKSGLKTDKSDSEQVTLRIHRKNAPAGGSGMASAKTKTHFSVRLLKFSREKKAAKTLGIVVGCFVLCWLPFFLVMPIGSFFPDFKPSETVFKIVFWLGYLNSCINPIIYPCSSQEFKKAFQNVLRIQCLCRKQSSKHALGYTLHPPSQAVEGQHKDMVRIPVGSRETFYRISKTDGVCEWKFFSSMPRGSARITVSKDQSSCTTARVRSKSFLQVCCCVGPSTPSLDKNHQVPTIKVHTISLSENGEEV

[13] = biological target: T2, 5-hydroxytryptamine receptor 1A (Homo sapiens, UniProt P08908); assay: Displacement of [3H]8-OH-DPAT from recombinant human 5-HT1A receptor expressed in HEK293 cell membranes after 60 mins by liquid scintillation counting method
T2 sequence (P08908 whole entry): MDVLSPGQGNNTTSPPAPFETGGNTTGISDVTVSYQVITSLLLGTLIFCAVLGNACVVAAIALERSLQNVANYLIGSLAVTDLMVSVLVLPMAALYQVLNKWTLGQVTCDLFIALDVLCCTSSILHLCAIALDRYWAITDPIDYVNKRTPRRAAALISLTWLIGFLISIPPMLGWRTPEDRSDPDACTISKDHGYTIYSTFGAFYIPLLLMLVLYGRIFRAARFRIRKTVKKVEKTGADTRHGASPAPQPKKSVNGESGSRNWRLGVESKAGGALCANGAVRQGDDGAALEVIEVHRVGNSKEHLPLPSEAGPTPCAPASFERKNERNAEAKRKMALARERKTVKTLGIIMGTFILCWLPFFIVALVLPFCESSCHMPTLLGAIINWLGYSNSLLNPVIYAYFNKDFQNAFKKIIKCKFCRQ

Mus musculus [14] = assay: Antidepressant-like activity in Albino Swiss CD-1 mouse assessed as immobility time at 10 mg/kg, ip administered 30 mins prior to test measured for last 4 mins of 6 mins observation by forced swim test (reference value: 153.9 to 201.9 secs); type: functional
[15] = biological target: T2, 5-hydroxytryptamine receptor 1A; assay: Displacement of [3H]8-OH-DPAT from human 5-HT1A receptor expressed in HEK293 cell membranes after 1 hr
Mus musculus [16] = assay: Antidepressant-like activity in ip dosed Albino Swiss CD-1 mouse assessed as decrease in immobility time administered […] prior to test measured for last 4 mins of 6 mins observation by forced swim test (reference value: 153.9 to 201.9 secs); type: functional
[17] = biological target: 5-hydroxytryptamine receptor 2A (Homo sapiens, UniProt P28223); assay: Displacement of [3H]-ketanserin from recombinant human 5-HT2A receptor after 60 mins by liquid scintillation counting method
Sequence of 5-hydroxytryptamine receptor 2A (P28223 whole entry): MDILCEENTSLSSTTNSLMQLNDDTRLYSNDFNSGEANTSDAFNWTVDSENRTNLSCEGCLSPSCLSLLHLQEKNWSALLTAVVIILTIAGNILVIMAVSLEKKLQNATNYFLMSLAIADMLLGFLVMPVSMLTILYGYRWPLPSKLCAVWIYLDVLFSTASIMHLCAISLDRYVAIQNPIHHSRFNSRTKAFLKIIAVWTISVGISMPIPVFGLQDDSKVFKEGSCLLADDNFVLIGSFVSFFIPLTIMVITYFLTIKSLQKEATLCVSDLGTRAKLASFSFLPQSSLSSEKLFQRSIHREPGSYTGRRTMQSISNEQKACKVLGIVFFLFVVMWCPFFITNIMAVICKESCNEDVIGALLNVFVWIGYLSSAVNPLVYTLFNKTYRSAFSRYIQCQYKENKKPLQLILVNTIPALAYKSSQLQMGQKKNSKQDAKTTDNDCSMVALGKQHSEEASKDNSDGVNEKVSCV

Cc1cc(C)c(OCCN2CCN(CCOCCO)CC2)c(C)c1.Cl.Cl
inhibition [1]: inactive | Time (Mus musculus [2]): 128 s | Activity (Mus musculus [3]): Active | ED50 (Mus musculus [4]): 45.4 mg/kg | Time (Mus musculus [5]): 152.5 s | Activity (Mus musculus [6]): Active | TD50 at 0.5 h [7]: 85.3 mg/kg | selectivity ratio [8]: 1.88 | Activity (Mus musculus [9]): Non-Toxic | Activity (Mus musculus [10]): Non-Toxic | inhibition [11]: inactive | inhibition [12]: inactive | Ki [13]: 3170 nM | Time (Mus musculus [14]): 135.3 s

COc1ccccc1N1CCN(CCCOc2c(C)cc(C)cc2C)CC1.Cl
Ki [15]: < 1 nM | ED (Mus musculus [16]): 5 mg/kg | Ki [17]: 2830 nM
